Experimental data: ChEMBL document CHEMBL1153110, “Optimization of (4,4-difluoro-1,2,3,4-tetrahydro-5H-1-benzazepine-5-ylidene)acetamide derivatives as arginine vasopressin V2 receptor agonists and discussion of their binding modes” (Bioorg Med Chem, 2009)

Legend:
Vasopressin V2 receptor [1] = biological target: T1, Vasopressin V2 receptor (Homo sapiens, UniProt P30518); assay: Agonist activity at human vasopressin V2 receptor expressed in CHO cells assessed as cAMP accumulation by HTRF assay; format: functional, cell-based
Procedure, shortened: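 CHO cells with human V2 receptor were grown to subconfluence and serum-starved for 24 h. They were then exposed to test compound for 10 min at 37 °C in α-MEM with 1 mmol/L IBMX and 0.1% BSA, and lysed in PBS with 0.2% Triton X-100. cAMP was read by HTRF. EC50 is the concentration giving 50% of the maximal AVP response. Triplicate.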

Vasopressin V2 receptor [2] = biological target: T1, Vasopressin V2 receptor; assay: Intrinsic activity at human vasopressin V2 receptor expressed in CHO cells assessed as cAMP accumulation by HTRF assay relative to AVP; format: functional, cell-based
Procedure, shortened: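 Intrinsic activity was measured in the cAMP HTRF assay in human V2-CHO cells: 24 h serum-free, then 10 min at 37 °C with 1 mmol/L IBMX. It is the compound's maximal response as a percentage of the maximal AVP response (100%). Assays were run in triplicate.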

[3] = biological target: Vasopressin V1a/V2 (Homo sapiens) (UniProt P30518+P37288); assay: Selectivity ratio of Ki for human vasopressin V1A receptor to Ki for human vasopressin V2 receptors
Vasopressin V2 receptor [4] = biological target: T1, Vasopressin V2 receptor; assay: Displacement of [3H]vasopressin from human vasopressin V2 receptor expressed in CHO cells by microplate scintillation counting; format: cell-based
Procedure, shortened: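 Membranes came from human V2-expressing CHO cells: hypotonic lysis, then centrifugation at 1000g and 35,000g at 4 °C. They were incubated with [3H]vasopressin at 0.91 nmol/L final in 50 mmol/L Tris-HCl pH 7.4, filtered on GF/B and washed with ice-cold Tris buffer. Retained radioactivity was scintillation counted. Assays were run in triplicate.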

Vasopressin V1a receptor = Vasopressin V1a receptor (Homo sapiens, UniProt P37288); assay: Displacement of [3H]vasopressin from human vasopressin V1A receptor expressed in CHO cells by microplate scintillation counting; format: cell-based
Rattus norvegicus = assay: Antidiuretic activity in water-loaded po dosed Wistar rat assessed as decrease in urinary excretion administered 15 mins prior to water loading measured up to 4 hrs; format: functional; details: Urine
Procedure, shortened: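 Male Wistar rats (200–300 g) were pre-screened for at least 70% excretion of an oral water load. They were deprived of feed and water and dosed orally without anesthesia. Distilled water (30 mL/kg po) was given 15 min later, and urine was collected in metabolic cages for 4 h (n = 3–6). Excretion was expressed as % of the loaded volume. ED50, the dose lowering excretion to 50%, came from linear regression.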

Sequence of Vasopressin V1a receptor (P37288 whole entry): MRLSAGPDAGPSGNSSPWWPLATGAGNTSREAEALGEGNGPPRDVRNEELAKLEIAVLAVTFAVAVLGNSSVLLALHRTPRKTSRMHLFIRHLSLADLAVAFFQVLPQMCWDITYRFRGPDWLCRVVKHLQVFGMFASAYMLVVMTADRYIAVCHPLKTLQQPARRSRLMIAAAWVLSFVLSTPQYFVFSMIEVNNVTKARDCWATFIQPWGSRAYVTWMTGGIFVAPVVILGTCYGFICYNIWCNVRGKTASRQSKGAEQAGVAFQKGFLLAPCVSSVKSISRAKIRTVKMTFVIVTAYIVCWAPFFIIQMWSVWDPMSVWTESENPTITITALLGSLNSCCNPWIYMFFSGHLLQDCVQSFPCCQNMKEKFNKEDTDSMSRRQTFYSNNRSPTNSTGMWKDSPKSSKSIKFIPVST
T1 sequence (P30518 whole entry): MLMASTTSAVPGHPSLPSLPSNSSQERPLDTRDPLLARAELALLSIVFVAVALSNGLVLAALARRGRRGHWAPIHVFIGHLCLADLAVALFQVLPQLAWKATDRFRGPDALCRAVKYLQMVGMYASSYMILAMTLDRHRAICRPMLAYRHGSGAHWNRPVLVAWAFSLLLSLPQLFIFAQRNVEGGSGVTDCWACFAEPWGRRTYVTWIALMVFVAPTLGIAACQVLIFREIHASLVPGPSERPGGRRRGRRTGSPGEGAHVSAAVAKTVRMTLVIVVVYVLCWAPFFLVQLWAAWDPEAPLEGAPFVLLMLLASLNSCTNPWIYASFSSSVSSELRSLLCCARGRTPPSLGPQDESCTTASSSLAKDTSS
Sequence of Vasopressin V1a/V2 (Homo sapiens) (P30518 whole entry, looked up): as the sequence (P30518 whole entry) above
Sequence of Vasopressin V1a/V2 (Homo sapiens) (P37288 whole entry, looked up): as the sequence (P37288 whole entry) above

Row | SMILES | EC50 (Vasopressin V2 receptor [1]) [nM] | Intrinsic activity (Vasopressin V2 receptor [2]) [%] | Ratio Ki [3] | Ki (Vasopressin V2 receptor [4]) [nM] | Ki (Vasopressin V1a receptor) [nM] | ED50 (Rattus norvegicus) [mg/kg]
1 | C[C@@H]1CCN(c2ccc(C(=O)N3CCC(F)(F)/C(=C\C(=O)NCCO)c4ccccc43)c(Cl)c2)C1 | 0.99 | 118 | 1 | 13 | 13 | 
2 | C[C@H]1CCN(c2ccc(C(=O)N3CCC(F)(F)/C(=C\C(=O)NCCO)c4ccccc43)c(C(F)(F)F)c2)C1 | 1 | 111 | 3.1 | 14 | 43 | 0.012
3 | Cc1ccn(-c2ccc(C(=O)N3CCC(F)(F)/C(=C\C(=O)NCCO)c4ccccc43)c(C(F)(F)F)c2)n1 | 2.4 | 115 | 2.2 | 78 | 170 | 0.2
4 | C[C@H]1CCN(c2ccc(C(=O)N3CCC(F)(F)/C(=C\C(=O)NCCO)c4ccccc43)c(Cl)c2)C1 | 0.98 | 109 | 1.2 | 14 | 17 | 
5 | Cc1ccn(-c2ccc(C(=O)N3CCC(F)(F)/C(=C\C(=O)NCCO)c4ccccc43)c(Cl)c2)n1 |  | 93.9 | 2.9 |  |  | 0.14
6 | C[C@@H]1CCN(c2ccc(C(=O)N3CCC(F)(F)/C(=C\C(=O)NCCO)c4ccccc43)c(C(F)(F)F)c2)C1 | 1 | 114 | 2.4 | 16 | 39 | 0.04
